According to ChEMBL document CHEMBL1926569, “Novel (E)-1-(4-methyl-2-(alkylamino)thiazol-5-yl)-3-arylprop-2-en-1-ones as potent antimicrobial agents” (2011):
Values after ≈ are worked out from the molar mass of the structure shown.

Legend:
Aspergillus fumigatus [1] = test: Antifungal activity against Aspergillus fumigatus isolated from human incubated for 72 hrs followed by serial sub-cultivation for 72 hrs by serial dilution technique; type: functional
Procedure, shortened: (§1)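 MFC: material from 72 h malt broth microdilution wells was serially sub-cultured into fresh broth plates and incubated a further 72 h at 28 °C. Fungicidal concentration is taken from growth after sub-culture. Duplicate, repeated three times.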

Aspergillus ochraceus [2] = test: Ratio of ketoconazole to compound for Aspergillus ochraceus ATCC 12066; type: functional
Talaromyces funiculosus [3] = test: Antifungal activity against Penicillium funiculosum ATCC 36839 incubated for 72 hrs followed by serial sub-cultivation for 72 hrs by serial dilution technique; type: functional; details: ATCC 36839, 72 h; procedure, shortened: as §1
Pseudomonas aeruginosa [4] = test: Antibacterial activity against Pseudomonas aeruginosa ATCC 27853 after 24 hrs by microdilution method; type: functional; details: ATCC 27853, 24 h
Procedure, shortened: (§2)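 Broth microdilution in 96-well plates. Bacterial suspensions were adjusted in sterile saline to 1.0 × 10⁵ CFU/ml, prepared daily and kept at 4 °C. Compound was added to LB broth with 1.0 × 10⁴ CFU per well and shaken at 160 rpm for 24 h at […] (so in the source). MIC is the lowest concentration with no visible growth under a binocular microscope. OD655 was also read. Duplicate, repeated three times.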

Candida albicans [5] = test: Ratio of bifonazole to compound for Candida albicans isolated from human; type: functional
Penicillium ochrochloron [6] = test: Ratio of ketoconazole to compound for Penicillium ochrochloron ATCC 9112; type: functional
Candida albicans [7] = test: Antifungal activity against Candida albicans isolated from human incubated for 72 hrs followed by serial sub-cultivation for 72 hrs by serial dilution technique; type: functional; procedure, shortened: as §1
Listeria monocytogenes [8] = test: Antibacterial activity against Listeria monocytogenes NCTC 7973 after 24 hrs by microdilution method; type: functional; details: NCTC 7973, 24 h; procedure, shortened: as §2
Aspergillus flavus [9] = test: Antifungal activity against Aspergillus flavus ATCC 9643 after 72 hrs by serial dilution technique; type: functional; details: ATCC 9643, 72 h
Procedure, shortened: (§3)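 Modified microdilution in 96-well plates. Fungi were kept on malt agar at 4 °C. Spores were washed off in sterile 0.85% saline with 0.1% Tween 80. Compounds were dissolved at 1 mg/ml in 5% DMSO with 0.1% Tween 80 and added to malt broth with inoculum. Plates were shaken at 160 rpm for 72 h at 28 °C. Duplicate, repeated three times.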

Salmonella typhimurium [10] = test: Antibacterial activity against Salmonella Typhimurium ATCC 13311 incubated for 24 hrs followed by serial sub-cultivation for 24 hrs by microdilution; type: functional, Salmonella enterica subsp. enterica serovar Typhimurium; details: Salmonella enterica, ATCC 13311, 24 h
Procedure, shortened: (§4)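 MBC: after the 24 h LB broth microdilution (1.0 × 10⁴ CFU per well, 160 rpm), wells were serially sub-cultured into fresh broth plates and incubated a further 24 h. MBC is the lowest concentration with no visible growth, taken as 99.5% killing of the original inoculum. Duplicate, repeated three times.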

Micrococcus flavus [11] = test: Antibacterial activity against Micrococcus flavus ATCC 10240 incubated for 24 hrs followed by serial sub-cultivation for 24 hrs by microdilution; type: functional; details: ATCC 10240, 24 h; procedure, shortened: as §4
Talaromyces funiculosus [12] = test: Ratio of bifonazole to compound for Penicillium funiculosum ATCC 36839; type: functional
Pseudomonas aeruginosa [13] = test: Antibacterial activity against Pseudomonas aeruginosa ATCC 27853 incubated for 24 hrs followed by serial sub-cultivation for 24 hrs by microdilution; type: functional; details: ATCC 27853, 24 h; procedure, shortened: as §4
Bacillus cereus [14] = test: Antibacterial activity against clinical isolate of Bacillus cereus after 24 hrs by microdilution method; type: functional; procedure, shortened: as §2
Candida albicans [15] = test: Antifungal activity against Candida albicans isolated from human after 72 hrs by serial dilution technique; type: functional; procedure, shortened: as §3
Enterococcus faecalis [16] = test: Antibacterial activity against Enterococcus faecalis isolated from human incubated for 24 hrs followed by serial sub-cultivation for 24 hrs by microdilution; type: functional; procedure, shortened: as §4
Salmonella typhimurium [17] = test: Antibacterial activity against Salmonella Typhimurium ATCC 13311 after 24 hrs by microdilution method; type: functional, Salmonella enterica subsp. enterica serovar Typhimurium; details: Salmonella enterica, ATCC 13311, 24 h; procedure, shortened: as §2
Staphylococcus aureus [18] = test: Antibacterial activity against Staphylococcus aureus ATCC 6538 incubated for 24 hrs followed by serial sub-cultivation for 24 hrs by microdilution method; type: functional; details: ATCC 6538, 24 h; procedure, shortened: as §4
Penicillium ochrochloron [19] = test: Antifungal activity against Penicillium ochrochloron ATCC 9112 incubated for 72 hrs followed by serial sub-cultivation for 72 hrs by serial dilution technique; type: functional; details: ATCC 9112, 72 h; procedure, shortened: as §1
Aspergillus flavus [20] = test: Antifungal activity against Aspergillus flavus ATCC 9643 incubated for 72 hrs followed by serial sub-cultivation for 72 hrs by serial dilution technique; type: functional; details: ATCC 9643, 72 h; procedure, shortened: as §1
Candida albicans [21] = test: Ratio of ketoconazole to compound for Candida albicans isolated from human; type: functional
Trichoderma viride [22] = test: Ratio of bifonazole to compound for Trichoderma viride IAM 5061; type: functional
Penicillium ochrochloron [23] = test: Ratio of bifonazole to compound for Penicillium ochrochloron ATCC 9112; type: functional
Listeria monocytogenes [24] = test: Antibacterial activity against Listeria monocytogenes NCTC 7973 incubated for 24 hrs followed by serial sub-cultivation for 24 hrs by microdilution; type: functional; details: NCTC 7973, 24 h; procedure, shortened: as §4
Aspergillus niger [25] = test: Antifungal activity against Aspergillus niger ATCC 6275 incubated for 72 hrs followed by serial sub-cultivation for 72 hrs by serial dilution technique; type: functional; details: ATCC 6275, 72 h; procedure, shortened: as §1
Aspergillus niger [26] = test: Antifungal activity against Aspergillus niger ATCC 6275 after 72 hrs by serial dilution technique; type: functional; details: ATCC 6275, 72 h; procedure, shortened: as §3
Aspergillus niger [27] = test: Ratio of bifonazole to compound for Aspergillus niger ATCC 6275; type: functional
Aspergillus ochraceus [28] = test: Antifungal activity against Aspergillus ochraceus ATCC 12066 incubated for 72 hrs followed by serial sub-cultivation for 72 hrs by serial dilution technique; type: functional; details: ATCC 12066, 72 h; procedure, shortened: as §1
Aspergillus ochraceus [29] = test: Antifungal activity against Aspergillus ochraceus after 72 hrs by serial dilution technique
Aspergillus ochraceus [30] = test: Antifungal activity against Aspergillus ochraceus ATCC 12066 after 72 hrs by serial dilution technique; type: functional; details: ATCC 12066, 72 h; procedure, shortened: as §3
Escherichia coli [31] = test: Antibacterial activity against Escherichia coli ATCC 35210 incubated for 24 hrs followed by serial sub-cultivation for 24 hrs by microdilution; type: functional; details: ATCC 35210, 24 h; procedure, shortened: as §4
Penicillium ochrochloron [32] = test: Antifungal activity against Penicillium ochrochloron ATCC 9112 after 72 hrs by serial dilution technique; type: functional; details: ATCC 9112, 72 h; procedure, shortened: as §3
Escherichia coli [33] = test: Antibacterial activity against Escherichia coli ATCC 35210 after 24 hrs by microdilution method; type: functional; details: ATCC 35210, 24 h; procedure, shortened: as §2
Talaromyces funiculosus [34] = test: Antifungal activity against Penicillium funiculosum ATCC 36839 after 72 hrs by serial dilution technique; type: functional; details: ATCC 36839, 72 h; procedure, shortened: as §3
Bacillus cereus [35] = test: Antibacterial activity against clinical isolate of Bacillus cereus incubated for 24 hrs followed by serial sub-cultivation for 24 hrs by microdilution; type: functional; procedure, shortened: as §4
Aspergillus ochraceus [36] = test: Ratio of bifonazole to compound for Aspergillus ochraceus ATCC 12066; type: functional
Micrococcus flavus [37] = test: Antibacterial activity against Micrococcus flavus ATCC 10240 after 24 hrs by microdilution method; type: functional; details: ATCC 10240, 24 h; procedure, shortened: as §2
Trichoderma viride [38] = test: Antifungal activity against Trichoderma viride IAM 5061 after 72 hrs by serial dilution technique; type: functional; details: IAM 5061, 72 h; procedure, shortened: as §3
Staphylococcus aureus [39] = test: Antibacterial activity against Staphylococcus aureus ATCC 6538 after 24 hrs by microdilution method; type: functional; details: ATCC 6538, 24 h; procedure, shortened: as §2
Trichoderma viride [40] = test: Antifungal activity against Trichoderma viride IAM 5061 incubated for 72 hrs followed by serial sub-cultivation for 72 hrs by serial dilution technique; type: functional; details: IAM 5061, 72 h; procedure, shortened: as §1
Aspergillus fumigatus [41] = test: Ratio of ketoconazole to compound for Aspergillus fumigatus isolated from human; type: functional
Pseudomonas aeruginosa [42] = test: Ratio of ampicillin MIC to compound MIC for Pseudomonas aeruginosa ATCC 27853; type: functional
Enterococcus faecalis [43] = test: Antibacterial activity against Enterococcus faecalis isolated from human after 24 hrs by microdilution method; type: functional; procedure, shortened: as §2

CNc1nc(C)c(C(=O)/C=C/c2cccc(F)c2)s1
MFC (Aspergillus fumigatus [1]): 72.5 µM (≈ 20 µg/mL) | Ratio (Aspergillus ochraceus [2]): 10 | MFC (Talaromyces funiculosus [3]): 72.5 µM (≈ 20 µg/mL) | MIC (Pseudomonas aeruginosa [4]): 54.3 µM (≈ 15 µg/mL) | Ratio (Candida albicans [5]): 10 | Ratio (Penicillium ochrochloron [6]): 10 | MFC (Candida albicans [7]): 72.5 µM (≈ 20 µg/mL) | MIC (Listeria monocytogenes [8]): 90.6 µM (≈ 25 µg/mL) | MIC (Aspergillus flavus [9]): 36.2 µM (≈ 10 µg/mL) | MBC (Salmonella typhimurium [10]): 90.6 µM (≈ 25 µg/mL) | MBC (Micrococcus flavus [11]): 72.5 µM (≈ 20 µg/mL) | Ratio (Talaromyces funiculosus [12]): 10 | MBC (Pseudomonas aeruginosa [13]): 72.5 µM (≈ 20 µg/mL) | MIC (Bacillus cereus [14]): 72.5 µM (≈ 20 µg/mL) | MIC (Candida albicans [15]): 51.3 µM (≈ 14.2 µg/mL) | MBC (Enterococcus faecalis [16]): 72.5 µM (≈ 20 µg/mL) | MIC (Salmonella typhimurium [17]): 72.5 µM (≈ 20 µg/mL) | MBC (Staphylococcus aureus [18]): 90.6 µM (≈ 25 µg/mL) | MFC (Penicillium ochrochloron [19]): 72.5 µM (≈ 20 µg/mL) | MFC (Aspergillus flavus [20]): 90.6 µM (≈ 25 µg/mL) | Ratio (Candida albicans [21]): 10 | Ratio (Trichoderma viride [22]): 10 | Ratio (Penicillium ochrochloron [23]): 10 | MBC (Listeria monocytogenes [24]): 90.6 µM (≈ 25 µg/mL) | MFC (Aspergillus niger [25]): 72.5 µM (≈ 20 µg/mL) | MIC (Aspergillus niger [26]): 54.3 µM (≈ 15 µg/mL) | Ratio (Aspergillus niger [27]): 10 | MFC (Aspergillus ochraceus [28]): 72.5 µM (≈ 20 µg/mL) | MIC (Aspergillus ochraceus [29]): 36.2 µM (≈ 10 µg/mL) | MIC (Aspergillus ochraceus [30]): 36.2 µM (≈ 10 µg/mL) | MBC (Escherichia coli [31]): 72.5 µM (≈ 20 µg/mL) | MIC (Penicillium ochrochloron [32]): 36.2 µM (≈ 10 µg/mL) | MIC (Escherichia coli [33]): 54.3 µM (≈ 15 µg/mL) | MIC (Talaromyces funiculosus [34]): 36.2 µM (≈ 10 µg/mL) | MBC (Bacillus cereus [35]): 90.6 µM (≈ 25 µg/mL) | Ratio (Aspergillus ochraceus [36]): 10 | MIC (Micrococcus flavus [37]): 18.1 µM (≈ 5 µg/mL) | MIC (Trichoderma viride [38]): 36.2 µM (≈ 10 µg/mL) | MIC (Staphylococcus aureus [39]): 72.5 µM (≈ 20 µg/mL) | MFC (Trichoderma viride [40]): 72.5 µM (≈ 20 µg/mL) | Ratio (Aspergillus fumigatus [41]): 10 | Ratio (Pseudomonas aeruginosa [42]): 10 | MIC (Enterococcus faecalis [43]): 54.3 µM (≈ 15 µg/mL)
